Measurements as given in ChEMBL document CHEMBL4359890, “Design, synthesis of oleanolic acid-saccharide conjugates using click chemistry methodology and study of their anti-influenza activity” (Eur J Med Chem, 2019).
Activity calls are given as the source filed them. The calls are words filed in the database; no cut-off is given here.

Columns and labels:
MDCK = assay: Cytotoxicity against dog MDCK cells assessed as reduction in cell viability at 100 uM measured after 40 hrs by Celltiter-Glo assay; format: cell-based, Canis lupus familiaris
Procedure, shortened: (§1)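 Uninfected MDCK cells were grown overnight in 96-well plates with 1% FBS. They were then exposed to increasing compound concentrations, or to a single 100 μM screen, for 40 h, and viability was read by CellTiter-Glo. CC50 is the concentration causing 50% death of uninfected cells.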

Influenza A virus [1] = assay: Antiviral activity against Influenza A virus A/WSN/33 assessed as inhibition of virus-induced cytopathic effect after 40 hrs by Celltiter-Glo assay; format: functional, organism-based; settings: A/WSN/33, 40 h
Procedure, shortened: (§2)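 MDCK cells were seeded in 96-well plates, left overnight, then infected with influenza virus at MOI 0.1 and treated with the compound. After 40 h, viability was read by CellTiter-Glo luminescence. 1% DMSO (final) served as the negative control and oseltamivir phosphate as the positive control. IC50 is the concentration that inhibits virus-induced CPE by 50%, taken from dose-response curves in replicate independent experiments.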

[2] = Selectivity index, ratio of CC50 for MDCK cells to IC50 for influenza A virus A/WSN/33; format: toxicity; settings: dog, read-out: Ratio CC50/IC50
Procedure, shortened: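 SI was calculated as CC50 (uninfected MDCK, 40 h CellTiter-Glo) divided by IC50 (50% inhibition of A/WSN/33 replication in MDCK, MOI 0.1, 40 h CellTiter-Glo).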

[3] = Cytotoxicity against dog MDCK cells assessed as cell viability at 100 uM measured after 40 hrs by Celltiter-Glo assay relative to control; format: cell-based, Canis lupus familiaris; settings: read-out: Activity; procedure, shortened: as §1
[4] = Cytotoxicity against dog MDCK cells assessed as reduction in cell viability measured after 40 hrs by Celltiter-Glo assay; format: cell-based, Canis lupus familiaris; procedure, shortened: as §1
Influenza A virus [5] = assay: Antiviral activity against Influenza A virus A/WSN/33 infected in MDCK cells assessed as reduction in virus-induced cytopathic effect at 100 uM after 40 hrs by Celltiter-Glo assay relative to control; format: functional; settings: A/WSN/33, MDCK
Procedure, shortened: (§3)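 This was a single-concentration screen at 100 μM in MDCK cells infected with A/WSN/33 at MOI 0.1. CPE protection was read by CellTiter-Glo after 40 h of incubation. The inhibition rate was expressed relative to 1% DMSO (final) negative control, with oseltamivir phosphate as the positive control. Experiments were run in triplicate.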

Influenza B virus [6] = assay: Antiviral activity against Influenza B virus B/Sichuan/531/2018(BV) infected in MDCK cells assessed as inhibition of virus-induced cytopathic effect after 40 hrs by Celltiter-Glo assay; format: functional, organism-based; procedure, shortened: as §2
Influenza B virus [7] = assay: Antiviral activity against Influenza B virus B/Yamagata/16/88(BY) infected in MDCK cells assessed as inhibition of virus-induced cytopathic effect after 40 hrs by Celltiter-Glo assay; format: functional, organism-based; procedure, shortened: as §2
Influenza A virus [8] = assay: Antiviral activity against Influenza A virus A/Victoria/361/2011(H3N2) infected in MDCK cells assessed as inhibition of virus-induced cytopathic effect after 40 hrs by Celltiter-Glo assay; format: functional, organism-based; procedure, shortened: as §2
Influenza B virus [9] = assay: Antiviral activity against Influenza B virus B/Massachusetts/2/2012(BV) infected in MDCK cells assessed as inhibition of virus-induced cytopathic effect after 40 hrs by Celltiter-Glo assay; format: functional, organism-based; procedure, shortened: as §2
Influenza A virus [10] = assay: Antiviral activity against Influenza A virus A/WSN/33 infected in MDCK cells assessed as reduction in virus-induced cytopathic effect at 100 uM after 40 hrs by Celltiter-Glo assay; format: functional, organism-based; procedure, shortened: as §3

## CC1(C)CC[C@]2(C(=O)NCc3cn([C@@H]4O[C@H](CO)[C@H](O)[C@H](O)[C@H]4O)nn3)CC[C@]3(C)C(=CC[C@@H]4[C@@]5(C)CC[C@H](O)C(C)(C)[C@@H]5CC[C@]43C)[C@@H]2C1
MDCK
  Activity: Non-Toxic

## CC(=O)OC[C@H]1O[C@@H](O[C@H]2[C@H](OC(C)=O)[C@@H](OC(C)=O)[C@H](n3cc(CNC(=O)[C@]45CCC(C)(C)C[C@H]4C4=CC[C@@H]6[C@@]7(C)CC[C@H](O)C(C)(C)[C@@H]7CC[C@@]6(C)[C@]4(C)CC5)nn3)O[C@@H]2COC(C)=O)[C@H](OC(C)=O)[C@@H](OC(C)=O)[C@H]1OC(C)=O
MDCK
  Activity: Non-Toxic

## CC1(C)CC[C@]2(C(=O)NCc3cn([C@@H]4OC[C@H](O)[C@H](O)[C@H]4O)nn3)CC[C@]3(C)C(=CC[C@@H]4[C@@]5(C)CC[C@H](O)C(C)(C)[C@@H]5CC[C@]43C)[C@@H]2C1
Influenza A virus [1]
  IC50: 12.9 µM
MDCK
  Activity: Non-Toxic
[2]
  selectivity ratio: > 7.73
[3]
  viability at 40 h, 100 µM: > 75%
[4]
  CC50 at 40 h: > 100 µM
Influenza A virus [5]
  inhibition at 100 µM: > 75%

## CC(=O)O[C@@H]1[C@@H](OC(C)=O)[C@H](OC(C)=O)CO[C@H]1n1cc(CNC(=O)[C@]23CCC(C)(C)C[C@H]2C2=CC[C@@H]4[C@@]5(C)CC[C@H](O)C(C)(C)[C@@H]5CC[C@@]4(C)[C@]2(C)CC3)nn1
MDCK
  Activity: Non-Toxic

## CC1(C)CC[C@]2(C(=O)NCc3cn([C@@H]4O[C@H](CO)[C@@H](O[C@H]5O[C@H](CO)[C@@H](O)[C@H](O)[C@H]5O)[C@H](O)[C@H]4O)nn3)CC[C@]3(C)C(=CC[C@@H]4[C@@]5(C)CC[C@H](O)C(C)(C)[C@@H]5CC[C@]43C)[C@@H]2C1
MDCK
  Activity: Non-Toxic

## CC(=O)OC[C@H]1O[C@@H](n2cc(CNC(=O)[C@]34CCC(C)(C)C[C@H]3C3=CC[C@@H]5[C@@]6(C)CC[C@H](O)C(C)(C)[C@@H]6CC[C@@]5(C)[C@]3(C)CC4)nn2)[C@H](OC(C)=O)[C@@H](OC(C)=O)[C@H]1OC(C)=O
MDCK
  Activity: Toxic
Influenza A virus [5]
  inhibition at 100 µM: 75%

## CC1(C)CC[C@]2(C(=O)NCc3cn([C@H]4O[C@H](CO)[C@@H](O)[C@H](O)[C@@H]4O)nn3)CC[C@]3(C)C(=CC[C@@H]4[C@@]5(C)CC[C@H](O)C(C)(C)[C@@H]5CC[C@]43C)[C@@H]2C1
MDCK
  Activity: Non-Toxic

## C[C@@H]1O[C@@H](n2cc(CNC(=O)[C@]34CCC(C)(C)C[C@H]3C3=CC[C@@H]5[C@@]6(C)CC[C@H](O)C(C)(C)[C@@H]6CC[C@@]5(C)[C@]3(C)CC4)nn2)[C@H](O)[C@H](O)[C@H]1O
MDCK
  Activity: Toxic
Influenza A virus [5]
  inhibition at 100 µM: 75%

## CCOC(=O)C1=C[C@@H](OC(CC)CC)[C@H](NC(C)=O)[C@@H](N)C1 [OSELTAMIVIR PHOSPHATE]
Influenza B virus [6]
  IC50: > 100 µM
Influenza A virus [1]
  IC50: 1.82 µM
[2]
  selectivity ratio: > 54.9
Influenza B virus [7]
  IC50: 23.4 µM
[4]
  CC50 at 40 h: > 100 µM
Influenza A virus [8]
  IC50: > 100 µM
Influenza B virus [9]
  IC50: > 100 µM

## CC(=O)OC[C@H]1O[C@@H](n2cc(CNC(=O)[C@]34CCC(C)(C)C[C@H]3C3=CC[C@@H]5[C@@]6(C)CC[C@H](O)C(C)(C)[C@@H]6CC[C@@]5(C)[C@]3(C)CC4)nn2)[C@H](OC(C)=O)[C@@H](OC(C)=O)[C@@H]1O[C@H]1O[C@H](COC(C)=O)[C@@H](O[C@H]2O[C@H](COC(C)=O)[C@@H](OC(C)=O)[C@H](OC(C)=O)[C@H]2OC(C)=O)[C@H](OC(C)=O)[C@H]1OC(C)=O
Influenza A virus [10]
  Activity: inactive
MDCK
  Activity: Non-Toxic

## CC(=O)O[C@@H]1[C@@H](OC(C)=O)[C@H](n2cc(CNC(=O)[C@]34CCC(C)(C)C[C@H]3C3=CC[C@@H]5[C@@]6(C)CC[C@H](O)C(C)(C)[C@@H]6CC[C@@]5(C)[C@]3(C)CC4)nn2)OC[C@@H]1OC(C)=O
MDCK
  Activity: Non-Toxic

## CC(=O)OC[C@H]1O[C@@H](n2cc(CNC(=O)[C@]34CCC(C)(C)C[C@H]3C3=CC[C@@H]5[C@@]6(C)CC[C@H](O)C(C)(C)[C@@H]6CC[C@@]5(C)[C@]3(C)CC4)nn2)[C@H](OC(C)=O)[C@@H](OC(C)=O)[C@@H]1O[C@@H]1O[C@H](COC(C)=O)[C@@H](OC(C)=O)[C@H](OC(C)=O)[C@H]1OC(C)=O
MDCK
  Activity: Non-Toxic

## CC(=O)OC[C@H]1O[C@@H](n2cc(CNC(=O)[C@]34CCC(C)(C)C[C@H]3C3=CC[C@@H]5[C@@]6(C)CC[C@H](O)C(C)(C)[C@@H]6CC[C@@]5(C)[C@]3(C)CC4)nn2)[C@H](OC(C)=O)[C@@H](OC(C)=O)[C@@H]1OC(C)=O
MDCK
  Activity: Non-Toxic

## CC1(C)CC[C@]2(C(=O)NCc3cn([C@@H]4OC[C@@H](O)[C@H](O)[C@H]4O)nn3)CC[C@]3(C)C(=CC[C@@H]4[C@@]5(C)CC[C@H](O)C(C)(C)[C@@H]5CC[C@]43C)[C@@H]2C1
MDCK
  Activity: Toxic
Influenza A virus [5]
  inhibition at 100 µM: 75%

## CC(=O)O[C@@H]1[C@@H](OC(C)=O)[C@H](C)O[C@@H](n2cc(CNC(=O)[C@]34CCC(C)(C)C[C@H]3C3=CC[C@@H]5[C@@]6(C)CC[C@H](O)C(C)(C)[C@@H]6CC[C@@]5(C)[C@]3(C)CC4)nn2)[C@@H]1OC(C)=O
MDCK
  Activity: Non-Toxic

## CC1(C)CC[C@]2(C(=O)O)CC[C@]3(C)C(=CC[C@@H]4[C@@]5(C)CC[C@H](O)C(C)(C)[C@@H]5CC[C@]43C)[C@@H]2C1 [OLEANOLIC_ACID]
Influenza A virus [1]
  IC50: 72.2 µM
[2]
  selectivity ratio: > 1.38
[4]
  CC50 at 40 h: > 100 µM

## CC1(C)CC[C@]2(C(=O)NCc3cn([C@@H]4O[C@H](CO)[C@@H](O[C@@H]5O[C@H](CO)[C@H](O)[C@H](O)[C@H]5O)[C@H](O)[C@H]4O)nn3)CC[C@]3(C)C(=CC[C@@H]4[C@@]5(C)CC[C@H](O)C(C)(C)[C@@H]5CC[C@]43C)[C@@H]2C1
MDCK
  Activity: Non-Toxic

## CC1(C)CC[C@]2(C(=O)NCc3cn([C@@H]4O[C@H](CO)[C@@H](O[C@@H]5O[C@H](CO)[C@@H](O)[C@H](O)[C@H]5O)[C@H](O)[C@H]4O)nn3)CC[C@]3(C)C(=CC[C@@H]4[C@@]5(C)CC[C@H](O)C(C)(C)[C@@H]5CC[C@]43C)[C@@H]2C1
MDCK
  Activity: Non-Toxic

## CC1(C)CC[C@]2(C(=O)NCc3cn([C@@H]4O[C@H](CO)[C@@H](O[C@H]5O[C@H](CO)[C@@H](O[C@H]6O[C@H](CO)[C@@H](O)[C@H](O)[C@H]6O)[C@H](O)[C@H]5O)[C@H](O)[C@H]4O)nn3)CC[C@]3(C)C(=CC[C@@H]4[C@@]5(C)CC[C@H](O)C(C)(C)[C@@H]5CC[C@]43C)[C@@H]2C1
Influenza A virus [10]
  Activity: inactive
MDCK
  Activity: Non-Toxic

## CC(=O)OC[C@H]1O[C@@H](n2cc(CNC(=O)[C@]34CCC(C)(C)C[C@H]3C3=CC[C@@H]5[C@@]6(C)CC[C@H](O)C(C)(C)[C@@H]6CC[C@@]5(C)[C@]3(C)CC4)nn2)[C@H](OC(C)=O)[C@@H](OC(C)=O)[C@@H]1O[C@H]1O[C@H](COC(C)=O)[C@@H](OC(C)=O)[C@H](OC(C)=O)[C@H]1OC(C)=O
MDCK
  Activity: Non-Toxic

## CC(=O)OC[C@H]1O[C@H](n2cc(CNC(=O)[C@]34CCC(C)(C)C[C@H]3C3=CC[C@@H]5[C@@]6(C)CC[C@H](O)C(C)(C)[C@@H]6CC[C@@]5(C)[C@]3(C)CC4)nn2)[C@@H](OC(C)=O)[C@@H](OC(C)=O)[C@@H]1OC(C)=O
Influenza A virus [1]
  IC50: 7.22 µM
MDCK
  Activity: Non-Toxic
[2]
  selectivity ratio: > 13.8
[3]
  viability at 40 h, 100 µM: > 75%
[4]
  CC50 at 40 h: > 100 µM
Influenza A virus [5]
  inhibition at 100 µM: > 75%
